In ChEMBL document CHEMBL3272208, “(Vinylaryloxy)acetic acids. A new class of diuretic agents. 3. ((2-Nitro-1-alkenyl)aryloxy)acetic acids” (1976):

How the values were obtained:
Canis familiaris [1] = assay: Diuretic activity in mongrel dog assessed as volume of excreted urine at 1 mg/kg, iv measured between 15 to 45 mins after dosage (reference value: 1 to 4 ml/min); assay type: functional, Canis lupus familiaris
Procedure, shortened: (§1)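 Compounds were given iv to dogs as Na salts in H2O. […] The baseline is the mean of two 15-min periods before dosing. The response is the mean of two consecutive 15-min periods of maximal Na+ excretion, usually 15–45 min post-dose. Na+, K+ and Cl- are in μequiv/min and urine volume in ml/min, reported as control/drug.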

Canis familiaris [2] = assay: Diuretic activity in mongrel dog assessed as potassium level in excreted urine at 1 mg/kg, iv measured between 15 to 45 mins after dosage (reference value: 6 to 47 uequiv/min); assay type: functional, Canis lupus familiaris; procedure, shortened: as §1
Canis familiaris [3] = assay: Diuretic activity in mongrel dog assessed as potassium level in excreted urine at 1 mg/kg, po measured for 6 hrs (reference value: 1 mequivalents); assay type: functional, Canis lupus familiaris
Canis familiaris [4] = assay: Diuretic activity in mongrel dog assessed as chloride level in excreted urine at 1 mg/kg, iv measured between 15 to 45 mins after dosage (reference value: 1 to 70 uequiv/min); assay type: functional, Canis lupus familiaris
Procedure, shortened: (§2)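 Compounds were given iv to dogs as Na salts in H2O. The baseline is the mean of two 15-min periods before dosing. The response is the mean of two consecutive 15-min periods of maximal Na+ excretion, usually 15–45 min post-dose. Na+, K+ and Cl- are in μequiv/min and urine volume in ml/min, reported as control/drug.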

Canis familiaris [5] = assay: Diuretic activity in mongrel dog assessed as sodium level in excreted urine at 1 mg/kg, iv measured […] after dosage (reference value: 3 to 95 uequiv/min); assay type: functional, Canis lupus familiaris; procedure, shortened: as §2
Canis familiaris [6] = assay: Diuretic activity in mongrel dog assessed as chloride level in excreted urine at 1 mg/kg, po measured for 6 hrs (reference value: 2 mequivalents); assay type: functional, Canis lupus familiaris
Canis familiaris [7] = assay: Diuretic activity in mongrel dog assessed as volume of excreted urine at 1 mg/kg, po measured for 6 hrs (RVb = 180 ml)
Canis familiaris [8] = assay: Diuretic activity in mongrel dog assessed as sodium level in excreted urine at 1 mg/kg, po measured for 6 hrs (reference value: 2 mequivalents); assay type: functional, Canis lupus familiaris
Canis familiaris [9] = assay: Diuretic activity in mongrel dog assessed as sodium level in excreted urine at 10 mg/kg, iv measured […] after dosage (reference value: 5 to 66 uequiv/min); assay type: functional, Canis lupus familiaris; procedure, shortened: as §1
Canis familiaris [10] = assay: Diuretic activity in mongrel dog assessed as potassium level in excreted urine at 10 mg/kg, iv measured between 15 to 45 mins after dosage (reference value: 7 to 63 uequiv/min); assay type: functional, Canis lupus familiaris; procedure, shortened: as §1
Canis familiaris [11] = assay: Diuretic activity in mongrel dog assessed as chloride level in excreted urine at 10 mg/kg, iv measured between 15 to 45 mins after dosage (reference value: 3 to 64 uequiv/min); assay type: functional, Canis lupus familiaris; procedure, shortened: as §2
Canis familiaris [12] = assay: Diuretic activity in mongrel dog assessed as volume of excreted urine at 10 mg/kg, iv measured between 15 to 45 mins after dosage (reference value: 1 to 4 ml/min); assay type: functional, Canis lupus familiaris; procedure, shortened: as §1
Canis familiaris [13] = assay: Diuretic activity in mongrel dog assessed as chloride level in excreted urine at 5 mg/kg, iv measured between 15 to 45 mins after dosage (reference value: 1 to 65 uequiv/min); assay type: functional, Canis lupus familiaris; procedure, shortened: as §1
Canis familiaris [14] = assay: Diuretic activity in mongrel dog assessed as sodium level in excreted urine at 5 mg/kg, iv measured […] after dosage (reference value: 1 to 91 uequiv/min); assay type: functional, Canis lupus familiaris; procedure, shortened: as §1
Canis familiaris [15] = assay: Diuretic activity in mongrel dog assessed as volume of excreted urine at 5 mg/kg, iv measured between 15 to 45 mins after dosage (reference value: 1 to 5 ml/min); assay type: functional, Canis lupus familiaris; procedure, shortened: as §1
Canis familiaris [16] = assay: Diuretic activity in mongrel dog assessed as potassium level in excreted urine at 5 mg/kg, iv measured between 15 to 45 mins after dosage (reference value: 12 to 70 uequiv/min); assay type: functional, Canis lupus familiaris; procedure, shortened: as §1
Canis familiaris [17] = assay: Diuretic activity in mongrel dog assessed as potassium level in excreted urine at 5 mg/kg, po measured for 6 hrs (reference value: 1 mequivalents); assay type: functional, Canis lupus familiaris
Canis familiaris [18] = assay: Diuretic activity in mongrel dog assessed as chloride level in excreted urine at 5 mg/kg, po measured for 6 hrs (reference value: 2 mequivalents); assay type: functional, Canis lupus familiaris
Canis familiaris [19] = assay: Diuretic activity in mongrel dog assessed as sodium level in excreted urine at 5 mg/kg, po measured for 6 hrs (reference value: 2 mequivalents); assay type: functional, Canis lupus familiaris
Canis familiaris [20] = assay: Diuretic activity in mongrel dog assessed as volume of excreted urine at 5 mg/kg, po measured for 6 hrs (RVb = 180 ml)

## C/C(=C\c1ccc(OCC(=O)O)cc1Cl)[N+](=O)[O-]
Canis familiaris [1]
  Activity: 7 mL/min
Canis familiaris [2]
  Activity: 92 uEq/min
Canis familiaris [3]
  Activity: 5 milliequivalent
Canis familiaris [4]
  Activity: 765 uEq/min
Canis familiaris [5]
  Activity: 683 uEq/min
Canis familiaris [6]
  Activity: 22 milliequivalent
Canis familiaris [7]
  Activity: 402 mL
Canis familiaris [8]
  Activity: 16 milliequivalent

## CC/C(=C\c1ccc(OCC(=O)O)c(Cl)c1Cl)[N+](=O)[O-]
Canis familiaris [1]
  Activity: 10 mL/min
Canis familiaris [2]
  Activity: 89 uEq/min
Canis familiaris [3]
  Activity: 5 milliequivalent
Canis familiaris [4]
  Activity: 1295 uEq/min
Canis familiaris [5]
  Activity: 1174 uEq/min
Canis familiaris [6]
  Activity: 28 milliequivalent
Canis familiaris [7]
  Activity: 465 mL
Canis familiaris [8]
  Activity: 26 milliequivalent

## C/C(=C\c1ccc(OCC(=O)O)c2ccccc12)[N+](=O)[O-]
Canis familiaris [1]
  Activity: 15 mL/min
Canis familiaris [2]
  Activity: 128 uEq/min
Canis familiaris [3]
  Activity: 7 milliequivalent
Canis familiaris [4]
  Activity: 1659 uEq/min
Canis familiaris [5]
  Activity: 1612 uEq/min
Canis familiaris [6]
  Activity: 39 milliequivalent
Canis familiaris [7]
  Activity: 538 mL
Canis familiaris [8]
  Activity: 33 milliequivalent

## CC/C(=C\c1ccc(OCC(=O)O)c2ccccc12)[N+](=O)[O-]
Canis familiaris [1]
  Activity: 13 mL/min
Canis familiaris [2]
  Activity: 179 uEq/min
Canis familiaris [4]
  Activity: 2036 uEq/min
Canis familiaris [5]
  Activity: 1848 uEq/min

## C/C(=C\c1cc(Cl)ccc1OCC(=O)O)[N+](=O)[O-]
Canis familiaris [1]
  Activity: 2 mL/min
Canis familiaris [2]
  Activity: 17 uEq/min
Canis familiaris [4]
  Activity: 7 uEq/min
Canis familiaris [5]
  Activity: 22 uEq/min

## O=C(O)COc1ccc(/C=C/[N+](=O)[O-])cc1Cl
Canis familiaris [9]
  Activity: 201 uEq/min
Canis familiaris [10]
  Activity: 65 uEq/min
Canis familiaris [11]
  Activity: 146 uEq/min
Canis familiaris [12]
  Activity: 3 mL/min

## C/C(=C\c1ccc(OCC(=O)O)c(Cl)c1)[N+](=O)[O-]
Canis familiaris [1]
  Activity: 8 mL/min
Canis familiaris [2]
  Activity: 142 uEq/min
Canis familiaris [4]
  Activity: 766 uEq/min
Canis familiaris [5]
  Activity: 734 uEq/min

## CC/C(=C\c1ccc(OCC(=O)O)c(Cl)c1)[N+](=O)[O-]
Canis familiaris [1]
  Activity: 15 mL/min
Canis familiaris [2]
  Activity: 131 uEq/min
Canis familiaris [4]
  Activity: 1727 uEq/min
Canis familiaris [5]
  Activity: 1618 uEq/min

## CC/C(=C\c1ccc(OCC(=O)O)cc1Cl)[N+](=O)[O-]
Canis familiaris [1]
  Activity: 13 mL/min
Canis familiaris [2]
  Activity: 101 uEq/min
Canis familiaris [4]
  Activity: 1431 uEq/min
Canis familiaris [5]
  Activity: 1398 uEq/min

## O=C(O)COc1ccc(/C=C/[N+](=O)[O-])c(Cl)c1Cl
Canis familiaris [1]
  Activity: 4 mL/min
Canis familiaris [2]
  Activity: 7 uEq/min
Canis familiaris [4]
  Activity: 47 uEq/min
Canis familiaris [5]
  Activity: 132 uEq/min

## CC/C(=C\c1ccc(OC(C)C(=O)O)c(Cl)c1Cl)[N+](=O)[O-] (stereo not given)
Canis familiaris [1]
  Activity: 7 mL/min
Canis familiaris [2]
  Activity: 67 uEq/min
Canis familiaris [4]
  Activity: 528 uEq/min
Canis familiaris [5]
  Activity: 490 uEq/min

## C/C(=C\c1ccc(OC(C)C(=O)O)c(Cl)c1Cl)[N+](=O)[O-] (stereo not given)
Canis familiaris [13]
  Activity: 1228 uEq/min
Canis familiaris [14]
  Activity: 1191 uEq/min
Canis familiaris [15]
  Activity: 9 mL/min
Canis familiaris [16]
  Activity: 74 uEq/min

## CC/C(=C\c1ccc(OCC(=O)O)c(C)c1C)[N+](=O)[O-]
Canis familiaris [1]
  Activity: 13 mL/min
Canis familiaris [2]
  Activity: 118 uEq/min
Canis familiaris [4]
  Activity: 1650 uEq/min
Canis familiaris [5]
  Activity: 1583 uEq/min

## CC/C(=C\c1cc(Cl)ccc1OCC(=O)O)[N+](=O)[O-]
Canis familiaris [13]
  Activity: 75 uEq/min
Canis familiaris [14]
  Activity: 117 uEq/min
Canis familiaris [15]
  Activity: 4 mL/min
Canis familiaris [16]
  Activity: 48 uEq/min

## CC/C(=C\c1cc(Cl)cc(Cl)c1OCC(=O)O)[N+](=O)[O-]
Canis familiaris [9]
  Activity: 71 uEq/min
Canis familiaris [10]
  Activity: 29 uEq/min
Canis familiaris [11]
  Activity: 6 uEq/min
Canis familiaris [12]
  Activity: 3 mL/min

## O=C(O)COc1ccc(/C=C/[N+](=O)[O-])cc1
Canis familiaris [13]
  Activity: 5 uEq/min
Canis familiaris [14]
  Activity: 80 uEq/min
Canis familiaris [15]
  Activity: 2 mL/min
Canis familiaris [16]
  Activity: 35 uEq/min

## CC/C(=C\c1cccc(OCC(=O)O)c1)[N+](=O)[O-]
Canis familiaris [9]
  Activity: 452 uEq/min
Canis familiaris [10]
  Activity: 76 uEq/min
Canis familiaris [11]
  Activity: 639 uEq/min
Canis familiaris [12]
  Activity: 7 mL/min

## CCCC/C(=C\c1ccc(OCC(=O)O)c(Cl)c1Cl)[N+](=O)[O-]
Canis familiaris [1]
  Activity: 4 mL/min
Canis familiaris [2]
  Activity: 78 uEq/min
Canis familiaris [4]
  Activity: 364 uEq/min
Canis familiaris [5]
  Activity: 322 uEq/min

## CCCCC/C(=C\c1ccc(OCC(=O)O)c(Cl)c1Cl)[N+](=O)[O-]
Canis familiaris [1]
  Activity: 3 mL/min
Canis familiaris [2]
  Activity: 56 uEq/min
Canis familiaris [3]
  Activity: 3 milliequivalent
Canis familiaris [4]
  Activity: 269 uEq/min
Canis familiaris [5]
  Activity: 179 uEq/min
Canis familiaris [6]
  Activity: 9 milliequivalent
Canis familiaris [7]
  Activity: 413 mL
Canis familiaris [8]
  Activity: 10 milliequivalent

## O=C(O)COc1c(Cl)cc(Cl)cc1/C=C/[N+](=O)[O-]
Canis familiaris [13]
  Activity: 3 uEq/min
Canis familiaris [14]
  Activity: 33 uEq/min
Canis familiaris [15]
  Activity: 2 mL/min
Canis familiaris [16]
  Activity: 33 uEq/min

## C/C(=C\c1cc(Cl)cc(Cl)c1OCC(=O)O)[N+](=O)[O-]
Canis familiaris [13]
  Activity: 41 uEq/min
Canis familiaris [14]
  Activity: 80 uEq/min
Canis familiaris [15]
  Activity: 3 mL/min
Canis familiaris [16]
  Activity: 25 uEq/min

## C/C(=C\c1ccc(C(=O)O)cc1Cl)[N+](=O)[O-]
Canis familiaris [9]
  Activity: 364 uEq/min
Canis familiaris [10]
  Activity: 45 uEq/min
Canis familiaris [11]
  Activity: 335 uEq/min
Canis familiaris [12]
  Activity: 7 mL/min

## CC/C(=C\c1ccc(C(=O)O)cc1Cl)[N+](=O)[O-]
Canis familiaris [9]
  Activity: 182 uEq/min
Canis familiaris [10]
  Activity: 63 uEq/min
Canis familiaris [11]
  Activity: 146 uEq/min
Canis familiaris [12]
  Activity: 3 mL/min

## CC/C(=C\c1ccc(OCCCC(=O)O)c(Cl)c1Cl)[N+](=O)[O-]
Canis familiaris [13]
  Activity: 28 uEq/min
Canis familiaris [14]
  Activity: 62 uEq/min
Canis familiaris [15]
  Activity: 3 mL/min
Canis familiaris [16]
  Activity: 29 uEq/min

## COC(=O)COc1ccc(/C=C(\C)[N+](=O)[O-])c(Cl)c1Cl
Canis familiaris [17]
  Activity: 7 milliequivalent
Canis familiaris [18]
  Activity: 47 milliequivalent
Canis familiaris [19]
  Activity: 37 milliequivalent
Canis familiaris [20]
  Activity: 769 mL

## CC(=O)/C=C/c1ccc(OCC(=O)O)c(Cl)c1Cl
Canis familiaris [13]
  Activity: 1080 µequiv/min
Canis familiaris [14]
  Activity: 911 uEq/min
Canis familiaris [15]
  Activity: 8 mL/min
Canis familiaris [16]
  Activity: 76 uEq/min
